# According to ChEMBL document CHEMBL3792330, “Designed Glycopeptidomimetics Disrupt Protein-Protein Interactions Mediating Amyloid β-Peptide Aggregation and Restore Neuroblastoma Cell Viability” (J Med Chem, 2016):
# Calls of active or inactive are those of the source. No cut-off for these calls is given here.
# Assays:
# [1] = target: Amyloid-beta precursor protein (Homo sapiens) (UniProt P05067); assay: Inhibition of amyloid beta (1 to 42) (unknown origin) fibril formation assessed as extension of aggregation half life at compound/protein ratio of 10/1 after 42 hrs by ThT fluorescence assay relative to control; set-up: Activity: scale not given: the % may be the effect or the level left
# Chain of Amyloid-beta precursor protein (Homo sapiens) (P05067 whole entry, the tested form may be a part): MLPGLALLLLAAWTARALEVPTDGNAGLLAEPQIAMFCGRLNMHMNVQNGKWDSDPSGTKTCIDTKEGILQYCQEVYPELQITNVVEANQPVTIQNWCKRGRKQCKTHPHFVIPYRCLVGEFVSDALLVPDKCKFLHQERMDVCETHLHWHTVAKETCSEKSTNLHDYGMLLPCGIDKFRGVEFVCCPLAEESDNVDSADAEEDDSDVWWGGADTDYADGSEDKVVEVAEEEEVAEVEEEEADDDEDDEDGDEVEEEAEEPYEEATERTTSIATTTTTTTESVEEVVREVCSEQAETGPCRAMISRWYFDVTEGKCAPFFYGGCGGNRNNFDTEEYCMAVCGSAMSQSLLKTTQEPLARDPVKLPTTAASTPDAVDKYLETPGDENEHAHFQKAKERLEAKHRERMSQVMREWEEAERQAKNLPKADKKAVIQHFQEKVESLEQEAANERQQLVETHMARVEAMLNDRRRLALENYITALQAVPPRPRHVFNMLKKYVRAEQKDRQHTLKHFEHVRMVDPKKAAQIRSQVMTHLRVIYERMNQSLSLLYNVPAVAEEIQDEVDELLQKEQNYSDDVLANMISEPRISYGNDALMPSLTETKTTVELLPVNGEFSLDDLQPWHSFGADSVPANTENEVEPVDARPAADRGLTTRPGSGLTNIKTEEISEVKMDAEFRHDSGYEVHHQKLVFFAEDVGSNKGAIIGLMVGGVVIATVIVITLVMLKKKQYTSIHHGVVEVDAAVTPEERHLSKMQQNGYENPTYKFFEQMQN
# Method in brief: (§1)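 Aβ1-42 (1 mM in 1% ammonia, diluted in buffer) added to a final 10 μM into 40 μM ThT in 10 mM Tris-HCl, 100 mM NaCl pH 7.4, with compound at 100, 50, 10 or 1 μM (0.5% DMSO), at room temperature. Ex/em 440/485 nm read for 42 h, in duplicate or triplicate, 2–4 runs. t1/2 and plateau F expressed relative to Aβ alone.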
# [2] = target: Amyloid-beta precursor protein (Homo sapiens) (UniProt P05067); assay: Inhibition of amyloid beta (1 to 42) (unknown origin) fibril formation assessed as decrease in fluorescence plateau at compound/protein ratio of 10/1 after 42 hrs by ThT fluorescence assay relative to control; settings: concentration not given here; method in brief: as §1
# [3] = target: Amyloid-beta precursor protein (Homo sapiens) (UniProt P05067); assay: Inhibition of amyloid beta (1 to 42) (unknown origin) fibril formation assessed as extension of aggregation half life at compound/protein ratio of 0.1/1 after 42 hrs by ThT fluorescence assay relative to control; set-up: Activity: scale not given: the % may be the effect or the level left; method in brief: as §1
# [4] = target: Amyloid-beta precursor protein (Homo sapiens) (UniProt P05067); assay: Binding affinity to amyloid beta (1 to 42) (unknown origin) by SPR analysis
# Method in brief: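 Aβ1-42 (0.05 μM in 10 mM sodium acetate pH 4.6) amine-coupled to an EDC/NHS-activated gold chip, then rinsed with 0.1% NH4OH to leave mainly monomer. Analytes in 150 mM PBS with 2% DMSO were injected at 12.5–200 μM for 1 min at 80 μL/min. DMSO solvent correction applied and the ethanolamine-blocked blank channel subtracted. Regeneration with 0.1% NH4OH.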
# [5] = target: Amyloid-beta precursor protein (Homo sapiens) (UniProt P05067); assay: Inhibition of amyloid beta (1 to 42) (unknown origin) oligomerization assessed as remaining monomer level at compound/protein ratio of 1/1 after 12 hrs by capillary electrophoresis (reference value: 19%)
# Method in brief: (§2)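 Aβ1-42 pretreated in 0.16% NH4OH, lyophilized, then reconstituted at 100 μM in 20 mM phosphate pH 7.4 with 2.5% DMSO, compound/peptide 1/1. Species separated in fused silica capillary (50 μm ID) with 80 mM phosphate pH 7.4 background electrolyte, −20 kV, 25 °C. UV detection at 190 nm; profiles taken at 0 and 12 h.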
# [6] = target: Amyloid-beta precursor protein (Homo sapiens) (UniProt P05067); assay: Inhibition of amyloid beta (1 to 42) (unknown origin) fibril formation assessed as extension of aggregation half life at compound/protein ratio of 1/1 after 42 hrs by ThT fluorescence assay relative to control; set-up: Activity: scale not given: the % may be the effect or the level left; method in brief: as §1
# [7] = target: Amyloid-beta precursor protein (Homo sapiens) (UniProt P05067); assay: Inhibition of amyloid beta (1 to 42) (unknown origin) fibril formation assessed as decrease in fluorescence plateau at compound/protein ratio of 1/1 after 42 hrs by ThT fluorescence assay relative to control; method in brief: as §1
# [8] = target: Amyloid-beta precursor protein (Homo sapiens) (UniProt P05067); assay: Inhibition of amyloid beta (1 to 42) (unknown origin) fibril formation assessed as decrease in fluorescence plateau at compound/protein ratio of 0.1/1 after 42 hrs by ThT fluorescence assay relative to control; settings: concentration not given here; method in brief: as §1
# [9] = target: Amyloid-beta precursor protein (Homo sapiens) (UniProt P05067); assay: Inhibition of amyloid beta (1 to 42) (unknown origin) oligomerization assessed as formation of larger than dodecamers at compound/protein ratio of 1/1 at 12 hrs by capillary electrophoresis; method in brief: as §2
# [10] = target: Amyloid-beta precursor protein (Homo sapiens) (UniProt P05067); assay: Binding affinity to synthetic 15N,13C-labelled recombinant amyloid beta (1 to 42) (unknown origin) assessed as negative nuclear overhauser effect at 0.4 mM after 2.5 weeks by 1D 1H water LOGSY method
# Method in brief: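 WaterLOGSY at 5 °C in 50 mM sodium phosphate pH 7.4 with 10% D2O, synthetic Aβ1-42. Ligand at 0.4 mM. Selective water inversion with a 20 ms Gaussian pulse, 0.5 s mixing, 2 s recycle delay, 1200 scans (about 1 h), 500 MHz cryoprobe.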
# [11] = target: Amyloid-beta precursor protein (Homo sapiens) (UniProt P05067); assay: Binding affinity to synthetic 15N,13C-labelled recombinant amyloid beta (1 to 42) (unknown origin) assessed as negative nuclear overhauser effect at 0.4 mM after 2.5 weeks by 2D NOESY method
# Method in brief: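 2D NOESY at 5 °C with 0.2 s mixing time. Synthetic Aβ1-42 in 50 mM sodium phosphate pH 7.4 with 10% D2O, ligand at 0.4 mM, recorded at 500 MHz.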
# [12] = target: Amyloid-beta precursor protein (Homo sapiens) (UniProt P05067); assay: Binding affinity to synthetic 15N,13C-labelled recombinant amyloid beta (1 to 42) (unknown origin) at 0.4 mM after 2.5 weeks by saturation transfer difference method
# Method in brief: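 1D 1H STD at 5 °C in 50 mM sodium phosphate pH 7.4 with 10% D2O. Cascade of 50 ms Gaussian pulses (B1 0.1 kHz, 3 s total) applied alternately on-resonance at −0.7 ppm and off-resonance at +30 ppm. 320 scans (50 min). Ligand at 0.4 mM.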
# [13] = target: Amyloid-beta precursor protein (Homo sapiens) (UniProt P05067); assay: Inhibition of amyloid beta (1 to 42) (unknown origin) aggregation after 42 hrs by uranyl acetate staining-based transmission electron microscopy
# Method in brief: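 Samples prepared as for ThT: Aβ1-42 at 10 μM in 10 mM Tris-HCl, 100 mM NaCl pH 7.4, with or without compound at 10 or 100 μM. After 42 h, adsorbed 2 min onto carbon grids and negatively stained 45 s with 2% uranyl acetate. Imaged by TEM at 80 kV.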
# [14] = target: Amyloid-beta precursor protein (Homo sapiens) (UniProt P05067); assay: Inhibition of amyloid beta (1 to 42) (unknown origin) fibril formation after 42 hrs by ThT fluorescence assay; method in brief: as §1
Structure (SMILES),inhibition [1],inhibition [2],Activity [6],inhibition ([7]; concentration not given here),inhibition [13],inhibition [14],other results
COc1ccc(NC(C)=O)cc1C(=O)NNC(=O)[C@H](CCCCN)NC(=O)CCOC[C@H]1O[C@@H](OCCCNC(=O)[C@@H](NC(=O)[C@H](C)N)C(C)C)[C@H](O)[C@@H](O)[C@@H]1O,Active,90%,165%,34%,,,Activity [3]: 129%; Activity [4]: Dose-dependent effect; Activity [5]: 52%; inhibition [8]: 16%; inhibition [9]: Active; Activity [10]: Active; Activity [11]: Active; Activity [12]: Active
COc1ccc(NC(C)=O)cc1C(=O)NNC(=O)[C@H](CCCCN)NC(=O)CCOC[C@H]1OC(OCCCNC(=O)[C@@H](NC(=O)[C@H](C)NC(=O)OC(C)(C)C)C(C)C)[C@H](O)[C@@H](O)[C@@H]1O (some centres undefined),Active,84%,154%,26%,,,
COc1ccc(NC(C)=O)cc1C(=O)NNC(=O)[C@@H](NC(=O)CCOC[C@H]1OC(OCCCNC(=O)[C@@H](NC(=O)[C@H](C)N)C(C)C)[C@H](O)[C@@H](O)[C@@H]1O)C(C)C (mixture of isomers),,31%,155%,,,,Activity [1]: 325%; inhibition [7]: inactive
COc1ccc(NC(C)=O)cc1C(=O)NNC(=O)[C@H](CCCCNC(=O)OCc1ccccc1)NC(=O)CCOC[C@H]1OC(OCCCNC(=O)[C@@H](NC(=O)[C@H](C)NC(=O)OC(C)(C)C)C(C)C)[C@H](OCc2ccccc2)[C@@H](OCc2ccccc2)[C@@H]1OCc1ccccc1 (mixture of isomers),,,,,inactive,inactive,
COc1ccc(NC(C)=O)cc1C(=O)NNC(=O)[C@H](CCCCNC(=O)OCc1ccccc1)NC(=O)CCOC[C@H]1OC(OCCCNC(=O)[C@@H](NC(=O)[C@H](C)N)C(C)C)[C@H](OCc2ccccc2)[C@@H](OCc2ccccc2)[C@@H]1OCc1ccccc1 (mixture of isomers),,,,,inactive,inactive,
